Laboratory results: ChEMBL document CHEMBL1165965, “Synthesis and structure-activity relationships of 1,2,3,4-tetrahydropyrido[2,3-b]pyrazines as potent and selective inhibitors of the anaplastic lymphoma kinase” (Bioorg Med Chem, 2010)

Columns and labels:
[1] = molecular target: Dual specificity mitogen-activated protein kinase kinase 2 (Homo sapiens) (UniProt P36507); assay: Inhibition of MEK2 at 1 uM
[2] = molecular target: Serine/threonine-protein kinase MRCK alpha (Homo sapiens) (UniProt Q5VT25); assay: Inhibition of MRCKA at 1 uM
Method in brief: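 Kinase-panel screen using KINOMEscan technology, with 250–400 kinases per panel. Each compound was tested at a single concentration, and inhibition of each kinase was recorded. Selectivity was summarised as S(90), the fraction of kinases inhibited by more than 90%.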

[3] = molecular target: Myosin-IIIa (Homo sapiens) (UniProt Q8NEV4); assay: Inhibition of MYO3A at 1 uM
[4] = molecular target: T1, Serine/threonine-protein kinase RIO3 (Homo sapiens) (UniProt O14730); assay: Inhibition of RIOK3 at 1 uM
T1 sequence (whole entry): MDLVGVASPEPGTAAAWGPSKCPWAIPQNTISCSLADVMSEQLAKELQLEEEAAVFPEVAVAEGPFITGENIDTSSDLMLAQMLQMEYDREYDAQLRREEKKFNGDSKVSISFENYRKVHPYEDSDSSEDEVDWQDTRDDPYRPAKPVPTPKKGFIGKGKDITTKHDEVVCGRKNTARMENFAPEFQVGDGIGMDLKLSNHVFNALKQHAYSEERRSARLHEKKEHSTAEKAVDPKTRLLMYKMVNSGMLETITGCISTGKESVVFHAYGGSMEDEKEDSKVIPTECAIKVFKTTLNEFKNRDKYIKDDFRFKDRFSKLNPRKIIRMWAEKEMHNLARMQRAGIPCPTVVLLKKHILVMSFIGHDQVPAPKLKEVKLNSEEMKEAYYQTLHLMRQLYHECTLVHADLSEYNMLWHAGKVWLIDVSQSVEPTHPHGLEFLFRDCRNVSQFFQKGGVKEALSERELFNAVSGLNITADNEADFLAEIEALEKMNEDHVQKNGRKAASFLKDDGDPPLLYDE

[5] = molecular target: Tyrosine-protein kinase Yes (Homo sapiens) (UniProt P07947); assay: Inhibition of YES at 1 uM
[6] = molecular target: Dual specificity protein kinase CLK4 (Homo sapiens) (UniProt Q9HAZ1); assay: Inhibition of CLK4 at 1 uM
Method in brief: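 Single-concentration screen using Ambit Bioscience KINOMEscan technology across a panel of 250–400 kinases. Per-kinase inhibition from this screen was summarized as S(90), the fraction of kinases inhibited by more than 90%.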

[7] = molecular target: T2, Discoidin domain-containing receptor 2 (Homo sapiens) (UniProt Q16832); assay: Inhibition of DDR2 at 1 uM
T2 sequence (whole entry): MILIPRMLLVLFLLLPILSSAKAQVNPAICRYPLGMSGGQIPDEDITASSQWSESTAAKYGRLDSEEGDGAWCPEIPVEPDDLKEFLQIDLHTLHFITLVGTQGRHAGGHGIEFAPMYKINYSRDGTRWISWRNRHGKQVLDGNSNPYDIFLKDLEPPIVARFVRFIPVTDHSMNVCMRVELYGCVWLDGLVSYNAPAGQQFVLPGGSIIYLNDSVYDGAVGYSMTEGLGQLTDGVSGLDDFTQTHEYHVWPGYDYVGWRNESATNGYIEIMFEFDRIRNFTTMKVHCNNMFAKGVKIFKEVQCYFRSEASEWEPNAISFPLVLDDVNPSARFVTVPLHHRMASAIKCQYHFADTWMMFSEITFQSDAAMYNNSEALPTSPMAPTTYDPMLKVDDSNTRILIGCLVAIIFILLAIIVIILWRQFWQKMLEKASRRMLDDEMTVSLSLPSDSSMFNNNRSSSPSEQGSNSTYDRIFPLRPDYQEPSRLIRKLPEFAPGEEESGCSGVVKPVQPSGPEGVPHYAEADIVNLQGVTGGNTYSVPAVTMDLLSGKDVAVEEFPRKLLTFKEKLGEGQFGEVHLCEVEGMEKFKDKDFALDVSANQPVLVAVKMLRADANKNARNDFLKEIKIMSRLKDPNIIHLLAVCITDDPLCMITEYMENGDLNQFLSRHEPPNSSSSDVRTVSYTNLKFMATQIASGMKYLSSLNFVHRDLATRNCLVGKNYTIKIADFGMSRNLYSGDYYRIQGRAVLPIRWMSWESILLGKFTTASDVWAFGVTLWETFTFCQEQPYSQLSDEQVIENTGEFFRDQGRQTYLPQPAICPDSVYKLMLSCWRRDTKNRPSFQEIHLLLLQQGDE

[8] = molecular target: T3, Mitogen-activated protein kinase 15 (Homo sapiens) (UniProt Q8TD08); assay: Inhibition of ERK8 at 1 uM
T3 sequence (whole entry): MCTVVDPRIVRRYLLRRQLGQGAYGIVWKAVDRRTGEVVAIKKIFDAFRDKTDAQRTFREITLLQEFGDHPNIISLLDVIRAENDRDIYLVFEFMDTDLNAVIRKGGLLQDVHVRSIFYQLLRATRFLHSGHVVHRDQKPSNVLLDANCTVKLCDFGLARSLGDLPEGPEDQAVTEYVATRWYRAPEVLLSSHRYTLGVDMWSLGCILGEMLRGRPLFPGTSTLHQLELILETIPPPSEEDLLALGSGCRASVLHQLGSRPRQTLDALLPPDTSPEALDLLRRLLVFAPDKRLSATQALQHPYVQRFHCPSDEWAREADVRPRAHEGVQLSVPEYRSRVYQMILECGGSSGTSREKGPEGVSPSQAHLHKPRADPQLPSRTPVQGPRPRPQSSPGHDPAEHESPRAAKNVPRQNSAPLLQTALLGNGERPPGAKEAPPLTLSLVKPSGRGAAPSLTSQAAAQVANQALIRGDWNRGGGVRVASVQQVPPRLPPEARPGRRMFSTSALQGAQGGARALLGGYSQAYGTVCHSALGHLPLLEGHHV

Measured: inhibition

Serine/threonine-protein kinase MRCK alpha (Homo sapiens), sequence (Q5VT25 whole entry): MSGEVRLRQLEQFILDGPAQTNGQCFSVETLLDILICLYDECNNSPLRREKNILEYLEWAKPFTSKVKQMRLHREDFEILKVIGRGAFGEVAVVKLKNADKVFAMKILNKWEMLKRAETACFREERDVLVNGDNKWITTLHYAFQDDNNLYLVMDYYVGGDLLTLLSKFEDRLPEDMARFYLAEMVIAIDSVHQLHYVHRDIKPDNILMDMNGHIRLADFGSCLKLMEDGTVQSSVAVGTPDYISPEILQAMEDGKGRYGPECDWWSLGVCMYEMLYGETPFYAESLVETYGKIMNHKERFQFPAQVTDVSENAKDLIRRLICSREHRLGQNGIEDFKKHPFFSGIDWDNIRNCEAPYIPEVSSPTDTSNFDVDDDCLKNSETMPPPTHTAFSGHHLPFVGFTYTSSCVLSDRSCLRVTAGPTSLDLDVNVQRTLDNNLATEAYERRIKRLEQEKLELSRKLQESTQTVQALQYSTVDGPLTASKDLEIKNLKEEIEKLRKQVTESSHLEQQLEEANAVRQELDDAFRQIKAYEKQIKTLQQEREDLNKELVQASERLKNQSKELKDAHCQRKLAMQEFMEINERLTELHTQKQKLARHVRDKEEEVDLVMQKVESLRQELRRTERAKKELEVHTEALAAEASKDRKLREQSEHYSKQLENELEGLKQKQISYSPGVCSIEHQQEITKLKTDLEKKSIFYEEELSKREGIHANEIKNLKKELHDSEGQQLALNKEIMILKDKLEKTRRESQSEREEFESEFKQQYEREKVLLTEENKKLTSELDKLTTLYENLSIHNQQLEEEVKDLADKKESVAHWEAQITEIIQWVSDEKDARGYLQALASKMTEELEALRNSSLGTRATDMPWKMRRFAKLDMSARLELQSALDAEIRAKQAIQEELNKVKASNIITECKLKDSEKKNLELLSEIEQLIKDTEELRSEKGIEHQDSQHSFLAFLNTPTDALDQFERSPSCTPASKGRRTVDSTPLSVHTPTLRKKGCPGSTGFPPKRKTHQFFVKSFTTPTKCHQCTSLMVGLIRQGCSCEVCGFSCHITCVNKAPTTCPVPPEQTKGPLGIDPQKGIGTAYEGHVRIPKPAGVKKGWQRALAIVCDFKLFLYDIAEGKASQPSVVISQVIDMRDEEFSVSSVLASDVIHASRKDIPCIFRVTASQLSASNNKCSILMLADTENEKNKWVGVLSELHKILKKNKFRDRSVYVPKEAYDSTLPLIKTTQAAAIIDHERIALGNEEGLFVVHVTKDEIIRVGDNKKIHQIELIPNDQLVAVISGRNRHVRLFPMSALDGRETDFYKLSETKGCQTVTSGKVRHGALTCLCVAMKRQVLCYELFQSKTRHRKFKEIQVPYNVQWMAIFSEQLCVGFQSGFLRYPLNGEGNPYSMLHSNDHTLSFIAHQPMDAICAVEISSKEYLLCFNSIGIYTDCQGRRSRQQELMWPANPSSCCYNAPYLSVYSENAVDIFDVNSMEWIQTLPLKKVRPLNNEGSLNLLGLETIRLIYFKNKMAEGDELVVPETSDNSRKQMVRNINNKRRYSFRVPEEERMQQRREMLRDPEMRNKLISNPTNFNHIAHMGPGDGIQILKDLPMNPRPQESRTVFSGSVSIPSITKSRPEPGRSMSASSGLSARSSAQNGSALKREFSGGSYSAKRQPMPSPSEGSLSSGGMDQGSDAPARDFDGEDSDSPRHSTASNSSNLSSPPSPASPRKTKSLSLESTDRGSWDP
Tyrosine-protein kinase Yes (Homo sapiens), sequence (P07947 2-543 limits assumed): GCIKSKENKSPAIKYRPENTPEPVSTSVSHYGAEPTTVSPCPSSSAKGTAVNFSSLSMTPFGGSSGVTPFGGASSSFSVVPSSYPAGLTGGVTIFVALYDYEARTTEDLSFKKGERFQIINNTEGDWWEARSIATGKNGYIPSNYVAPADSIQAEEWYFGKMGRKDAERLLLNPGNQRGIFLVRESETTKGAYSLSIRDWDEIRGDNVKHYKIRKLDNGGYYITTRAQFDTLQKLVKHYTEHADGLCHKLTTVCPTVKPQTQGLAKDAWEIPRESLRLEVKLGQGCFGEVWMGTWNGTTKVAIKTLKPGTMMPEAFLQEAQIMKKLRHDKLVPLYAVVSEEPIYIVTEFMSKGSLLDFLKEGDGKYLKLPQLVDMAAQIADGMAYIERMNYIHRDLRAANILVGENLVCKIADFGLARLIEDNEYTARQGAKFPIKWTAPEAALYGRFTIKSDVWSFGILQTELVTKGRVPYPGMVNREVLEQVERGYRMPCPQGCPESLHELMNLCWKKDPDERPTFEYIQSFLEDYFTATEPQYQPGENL
Dual specificity protein kinase CLK4 (Homo sapiens), sequence (Q9HAZ1 whole entry, looked up): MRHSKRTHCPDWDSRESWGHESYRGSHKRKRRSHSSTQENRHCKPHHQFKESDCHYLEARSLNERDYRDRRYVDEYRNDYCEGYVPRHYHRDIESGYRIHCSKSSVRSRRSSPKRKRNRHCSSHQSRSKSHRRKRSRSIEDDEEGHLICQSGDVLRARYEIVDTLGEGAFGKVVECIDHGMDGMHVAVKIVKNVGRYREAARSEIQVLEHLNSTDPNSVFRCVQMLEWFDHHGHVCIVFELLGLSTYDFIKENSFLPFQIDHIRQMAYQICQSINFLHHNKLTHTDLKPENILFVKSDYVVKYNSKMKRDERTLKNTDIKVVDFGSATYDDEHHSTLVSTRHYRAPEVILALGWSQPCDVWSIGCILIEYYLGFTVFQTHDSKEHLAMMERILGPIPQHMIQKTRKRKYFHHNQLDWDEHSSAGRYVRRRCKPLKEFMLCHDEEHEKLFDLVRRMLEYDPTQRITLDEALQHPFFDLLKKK
Dual specificity mitogen-activated protein kinase kinase 2 (Homo sapiens), sequence (P36507 whole entry): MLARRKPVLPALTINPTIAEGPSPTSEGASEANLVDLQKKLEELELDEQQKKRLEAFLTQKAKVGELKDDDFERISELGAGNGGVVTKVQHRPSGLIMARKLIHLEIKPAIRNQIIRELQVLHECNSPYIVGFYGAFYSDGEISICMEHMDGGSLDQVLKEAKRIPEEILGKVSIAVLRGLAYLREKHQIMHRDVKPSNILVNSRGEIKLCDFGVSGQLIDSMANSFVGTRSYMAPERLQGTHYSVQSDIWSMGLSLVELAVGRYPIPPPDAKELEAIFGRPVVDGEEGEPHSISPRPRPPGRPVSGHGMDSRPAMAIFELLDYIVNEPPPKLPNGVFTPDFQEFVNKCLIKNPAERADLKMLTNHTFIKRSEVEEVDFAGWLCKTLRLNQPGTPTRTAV
Myosin-IIIa (Homo sapiens), sequence (Q8NEV4 whole entry): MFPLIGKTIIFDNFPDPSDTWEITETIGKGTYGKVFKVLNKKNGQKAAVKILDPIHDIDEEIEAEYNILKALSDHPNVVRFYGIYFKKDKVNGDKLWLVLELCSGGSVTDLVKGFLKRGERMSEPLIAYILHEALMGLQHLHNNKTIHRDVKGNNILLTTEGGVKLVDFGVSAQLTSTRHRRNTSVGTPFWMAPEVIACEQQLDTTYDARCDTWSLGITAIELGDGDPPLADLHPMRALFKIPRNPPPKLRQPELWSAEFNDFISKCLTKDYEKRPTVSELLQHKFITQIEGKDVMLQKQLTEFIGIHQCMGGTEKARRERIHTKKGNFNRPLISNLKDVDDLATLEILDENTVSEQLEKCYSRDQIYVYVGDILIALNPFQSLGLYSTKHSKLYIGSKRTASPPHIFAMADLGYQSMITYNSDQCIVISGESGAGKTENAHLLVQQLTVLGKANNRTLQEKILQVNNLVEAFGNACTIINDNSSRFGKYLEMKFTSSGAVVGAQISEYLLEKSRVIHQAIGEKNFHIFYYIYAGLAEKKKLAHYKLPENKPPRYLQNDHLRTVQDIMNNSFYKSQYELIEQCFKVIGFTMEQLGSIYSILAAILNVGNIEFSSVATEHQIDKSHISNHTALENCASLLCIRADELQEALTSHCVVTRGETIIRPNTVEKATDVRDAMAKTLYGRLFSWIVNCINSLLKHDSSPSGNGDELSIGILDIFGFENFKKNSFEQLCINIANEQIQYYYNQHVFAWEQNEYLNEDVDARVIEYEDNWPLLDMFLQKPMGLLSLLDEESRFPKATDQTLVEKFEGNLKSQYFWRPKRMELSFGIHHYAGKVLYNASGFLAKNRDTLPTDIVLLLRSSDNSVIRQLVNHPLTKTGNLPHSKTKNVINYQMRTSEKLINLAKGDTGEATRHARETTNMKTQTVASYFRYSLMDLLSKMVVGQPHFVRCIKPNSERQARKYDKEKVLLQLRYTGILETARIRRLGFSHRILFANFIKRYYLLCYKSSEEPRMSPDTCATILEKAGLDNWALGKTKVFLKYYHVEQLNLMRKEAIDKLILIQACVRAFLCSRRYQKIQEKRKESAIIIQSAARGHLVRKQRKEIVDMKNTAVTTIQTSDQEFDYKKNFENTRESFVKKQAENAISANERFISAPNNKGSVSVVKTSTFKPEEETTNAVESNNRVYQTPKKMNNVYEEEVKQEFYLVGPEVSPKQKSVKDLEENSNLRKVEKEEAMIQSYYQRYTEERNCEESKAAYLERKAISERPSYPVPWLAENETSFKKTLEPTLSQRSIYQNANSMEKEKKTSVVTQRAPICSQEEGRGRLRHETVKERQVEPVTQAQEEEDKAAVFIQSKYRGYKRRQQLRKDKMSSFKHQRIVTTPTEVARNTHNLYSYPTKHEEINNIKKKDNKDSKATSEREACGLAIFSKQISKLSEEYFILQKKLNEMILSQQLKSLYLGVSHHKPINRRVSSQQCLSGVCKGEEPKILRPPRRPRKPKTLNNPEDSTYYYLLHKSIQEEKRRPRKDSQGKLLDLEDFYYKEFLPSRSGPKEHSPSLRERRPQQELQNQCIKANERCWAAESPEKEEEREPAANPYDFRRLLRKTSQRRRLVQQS

CN1CCN(c2ccc(-c3cnc4c(c3)N(Cc3cc(Cl)ccc3Cl)CCN4)cn2)CC1
< 50%: all assays above

CN1CCN(c2ccc(-c3cnc4c(c3)N(Cc3cc(Cl)ccc3C(F)(F)F)CCN4)cn2)CC1
< 50%: all assays above

CN1CCN(c2ccc(-c3cnc4c(c3)N(Cc3c(F)ccc(F)c3Cl)CCN4)cn2)CC1
< 50%: all assays above

O=C(c1ccc(-c2cnc3c(c2)N(Cc2cc(Cl)ccc2C(F)(F)F)CCN3)cc1)N1CCC(N2CCCC2)CC1
< 50%: [2] | [4] | [5] | [6] | [7]

COC1CCN(C(=O)c2ccc(-c3cnc4c(c3)N(Cc3cc(Cl)ccc3C(F)(F)F)CCN4)cc2)CC1
< 50%: [2] | [4] | [5] | [6] | [7]

FC(F)(F)c1ccc(Cl)cc1CN1CCNc2ncc(-c3ccnc(N4CCNCC4)c3)cc21
< 50%: all assays above

CN1CCN(c2ccc(-c3cnc4c(c3)N(Cc3cc(F)ccc3F)CCN4)cn2)CC1
< 50%: all assays above

O=C(c1ccc(-c2cnc3c(c2)N(Cc2cc(Cl)ccc2C(F)(F)F)CCN3)cc1)N1CCCCC1
< 50%: [2] | [4] | [5] | [6]

CC(=O)N1CCN(c2cc(-c3cnc4c(c3)N(Cc3cc(Cl)ccc3C(F)(F)F)CCN4)ccn2)CC1
< 50%: all assays above

O=C(O)c1ccc(-c2cnc3c(c2)N(Cc2cc(Cl)ccc2C(F)(F)F)CCN3)cc1
< 50%: [2] | [4] | [5] | [6]
